# Experimental data: ChEMBL document CHEMBL1151446, “The PhoQ-activating potential of antimicrobial peptides contributes to antimicrobial efficacy and is predictive of the induction of bacterial resistance” (2007)
# Calls of active or inactive are those of the source. The calls are words filed in the database; no cut-off is given here. Where a SMILES comes first, the peptide text is derived from it.
# Legend:
# [1] = test system: Salmonella enterica subsp. enterica; experiment: Antibacterial activity against wild type Salmonella enterica serovar Typhimurium ATCC 14028 after 16 hrs by modified twofold broth microdilution method; format: functional, Salmonella enterica subsp. enterica serovar Typhimurium; conditions: ATCC 14028, 16 h
# How it was run: (§1)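 Broth microdilution MBC assay: 5 × 10^5 bacteria/ml in LB with a linear gradient of peptide concentrations. Peptide dilutions were made fresh in 0.2% BSA, 0.01% acetic acid and added after the inoculum. Plates were incubated at 37°C for 16 h, then spotted onto LB agar. MBC was the lowest concentration with no growth, averaged over at least three trials.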
# [2] = test system: Salmonella enterica subsp. enterica; experiment: Antibacterial activity against bacterial sensory kinase PhoQ deficient Salmonella enterica serovar Typhimurium CS009 after 16 hrs by modified twofold broth microdilution method; format: functional, Salmonella enterica subsp. enterica serovar Typhimurium; conditions: CS009, 16 h; how it was run: as §1
# [3] = test system: Salmonella enterica subsp. enterica; experiment: Antibacterial activity against bacterial sensory kinase PhoQ deficient Salmonella enterica serovar Typhimurium expressing PhoPQ operon after 16 hrs by modified twofold broth microdilution method; format: functional, Salmonella enterica subsp. enterica serovar Typhimurium; how it was run: as §1
# [4] = test system: Salmonella enterica subsp. enterica; experiment: Antibacterial activity against bacterial sensory kinase PhoP deficient Salmonella enterica serovar Typhimurium CS053 after 16 hrs by modified twofold broth microdilution method; format: functional, Salmonella enterica subsp. enterica serovar Typhimurium; conditions: CS053, 16 h; how it was run: as §1
# [5] = test system: Salmonella enterica subsp. enterica; experiment: Antibacterial activity against bacterial sensory kinase PhoQ deficient Salmonella enterica serovar Typhimurium CS009 assessed as direct antimicrobial activity after 16 hrs by modified twofold broth microdilution method; format: functional, Salmonella enterica subsp. enterica serovar Typhimurium; how it was run: as §1
# [6] = test system: Salmonella enterica subsp. enterica; experiment: Antibacterial activity against bacterial sensory kinase PhoQ deficient Salmonella enterica serovar Typhimurium CS009 assessed as PhoQ-activating potential after 16 hrs by modified twofold broth microdilution method relative to wild type Salmonella enterica serovar Typhimurium ATCC 14028; format: functional, Salmonella enterica subsp. enterica serovar Typhimurium
# How it was run: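 PAP was calculated as MBC against wild-type ATCC 14028 minus MBC against PhoQ mutant CS009. Both MBCs came from the broth microdilution assay: 5 × 10^5 bacteria/ml in LB, 37°C for 16 h, spotting onto LB agar, no-growth endpoint, averaged over at least three trials.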
# [7] = molecular target: T1, Virulence sensor histidine kinase PhoQ (Salmonella typhimurium (strain LT2 / SGSC1412 / ATCC 700720)) (UniProt P0DM80); experiment: Activation of PhoQ in Salmonella enterica serovar Typhimurium CS102 expressing PhoN fusion protein assessed as initiation of acid phosphatase reporter enzyme expression at 1 ug/ml in presence of 1 mM magnesium; conditions: Salmonella enterica subsp. enterica serovar Typhimurium
# T1 sequence (whole entry): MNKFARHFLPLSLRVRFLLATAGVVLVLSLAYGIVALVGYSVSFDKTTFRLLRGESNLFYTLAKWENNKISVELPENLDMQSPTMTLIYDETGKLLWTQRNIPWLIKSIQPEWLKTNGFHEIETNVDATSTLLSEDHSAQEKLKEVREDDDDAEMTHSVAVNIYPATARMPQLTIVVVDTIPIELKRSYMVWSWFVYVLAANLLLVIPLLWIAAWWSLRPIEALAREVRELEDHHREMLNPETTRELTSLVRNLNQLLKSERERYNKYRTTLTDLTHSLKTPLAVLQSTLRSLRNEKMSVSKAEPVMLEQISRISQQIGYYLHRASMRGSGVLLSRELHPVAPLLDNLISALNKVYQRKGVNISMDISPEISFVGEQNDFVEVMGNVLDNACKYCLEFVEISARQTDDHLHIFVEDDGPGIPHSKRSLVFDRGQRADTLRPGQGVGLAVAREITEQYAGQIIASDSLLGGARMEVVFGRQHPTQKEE
# How it was run: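 PhoPQ reporter strain CS102 (PhoQ-regulated acid phosphatase PhoN fusion) incubated in LB with peptide at 1 μg/ml plus 1 mM magnesium; acid phosphatase activity measured. Reference conditions were 50 μM MgCl2 (activating) and 5 mM MgCl2 (repressive). Mean of three replicate experiments.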
# [8] = test system: Salmonella enterica subsp. enterica; experiment: (§2) Antibacterial activity against wild type Salmonella enterica serovar Typhimurium ATCC 14028 preincubated till 4 hrs at dosing schedule of 1 ug/ml at time zero, 1 ug/ml at 1st hr, 2 ug/ml at 2nd hr and final 4 ug/ml at 3rd hr assessed as increase in minimum bactericidal concentration measured after 16 hrs by modified twofold broth microdilution method in presence of 1 mM Mg2+ relative to naive unadapted bacteria; format: functional, Salmonella enterica subsp. enterica serovar Typhimurium
# [9] = test system: Salmonella enterica subsp. enterica; experiment: Antibacterial activity against wild type Salmonella enterica serovar Typhimurium ATCC 14028 assessed as direct antimicrobial activity after 16 hrs by modified twofold broth microdilution method; format: functional, organism-based
# [10] = test system: Salmonella enterica subsp. enterica; experiment: Antibacterial activity against bacterial sensory kinase PhoP deficient Salmonella enterica serovar Typhimurium CS053 assessed as direct antimicrobial activity after 16 hrs by modified twofold broth microdilution method; format: functional, organism-based; how it was run: as §1
# [11] = test system: Salmonella enterica subsp. enterica; experiment: as §2, with “hr” for “hr assessed as increase in minimum bactericidal concentration”, “Mg2+” for “Mg2+ relative to naive unadapted bacteria”; format: functional, organism-based
# [12] = test system: Salmonella enterica subsp. enterica; experiment: Antibacterial activity against bacterial sensory kinase PhoQ deficient Salmonella enterica serovar Typhimurium CS009 by modified twofold broth microdilution method; format: functional, Salmonella enterica subsp. enterica serovar Typhimurium
# [13] = test system: Salmonella enterica subsp. enterica; experiment: Antibacterial activity against wild type Salmonella enterica serovar Typhimurium ATCC 14028 by modified twofold broth microdilution method; format: functional, Salmonella enterica subsp. enterica serovar Typhimurium
Compound,MBC [1] [µg/mL],MBC [2] [µg/mL],MBC [3] [µg/mL],MBC [4] [µg/mL],Activity [5] [µg/mL],Activity [6] [µg/mL],Activity [7],fold change (FC) [8],Activity [9],Activity [10],Activity [11],MIC [12] [µg/mL],MIC [13] [µg/mL]
CC(C)C[C@H](NC(=O)[C@H](CCCCN)NC(=O)[C@H](CCC(N)=O)NC(=O)[C@H](CC(N)=O)NC(=O)[C@H](CC(C)C)NC(=O)[C@H](CC(=O)O)NC(=O)[C@H](CCC(=O)O)NC(=O)[C@@H]1CCCN1C(=O)[C@@H](NC(=O)[C@H](C)NC(=O)CN)[C@@H](C)O)C(=O)N[C@@H](CO)C(N)=O (H-GATPEDLNQKLS-NH2),> 500,> 500,> 500,> 500,–,–,–,–,–,–,–,–,–
CC[C@H](C)[C@H](NC(=O)[C@H](CCCCN)NC(=O)[C@@H](NC(=O)[C@@H](NC(=O)[C@H](CCCNC(=N)N)NC(=O)[C@H](C)NC(=O)[C@H](CC(C)C)NC(=O)[C@@H](N)CCCNC(=N)N)[C@@H](C)CC)C(C)C)C(=O)N[C@@H](CCCNC(=N)N)C(=O)N[C@H](C(=O)N[C@@H](C)C(=O)N[C@@H](CCCNC(=N)N)C(N)=O)C(C)C (H-RLARIVKIRVAR-NH2),68.8,13.1,69,13.3,13.1,55.7,Active,<=10,–,–,–,–,–
CC[C@H](C)[C@H](NC(=O)[C@H](CCCNC(=N)N)NC(=O)[C@H](C)NC(=O)[C@H](CC(C)C)NC(=O)[C@@H](N)CCCNC(=N)N)C(=O)N[C@H](C(=O)N1CCC[C@H]1C(=O)N[C@H](C(=O)N[C@@H](CCCNC(=N)N)C(=O)N[C@H](C(=O)N[C@@H](C)C(=O)N[C@@H](CCCNC(=N)N)C(N)=O)C(C)C)[C@@H](C)CC)C(C)C (H-RLARIVPIRVAR-NH2),> 500,46.7,> 500,45.4,46.7,–,Active,–,inactive,inactive,–,–,–
CC[C@H](C)[C@H](NC(=O)[C@H](CCCNC(=N)N)NC(=O)[C@H](C)NC(=O)[C@H](CC(C)C)NC(=O)[C@@H](N)CCCNC(=N)N)C(=O)N[C@H](C(=O)N[C@H](C(=O)N[C@H](C(=O)N[C@@H](CCCNC(=N)N)C(=O)N[C@H](C(=O)N[C@@H](C)C(=O)NCC(N)=O)C(C)C)[C@@H](C)CC)C(C)C)C(C)C (H-RLARIVVIRVAG-NH2),31.4,8.6,34,10.1,8.6,22.8,Active,–,–,–,–,–,–
CC[C@H](C)[C@H](NC(=O)[C@H](CCCNC(=N)N)NC(=O)[C@H](C)NC(=O)[C@H](CC(C)C)NC(=O)[C@@H](N)CCCNC(=N)N)C(=O)N[C@H](C(=O)N[C@H](C(=O)N[C@H](C(=O)N[C@@H](CCCNC(=N)N)C(=O)N[C@H](C(=O)N[C@@H](C)C(=O)N[C@@H](CCCNC(=N)N)C(N)=O)C(C)C)[C@@H](C)CC)C(C)C)C(C)C (H-RLARIVVIRVAR-NH2),32.8,6.2,42.5,6.5,6.2,–,Active,–,–,–,–,–,–
CC[C@H](C)[C@H](NC(=O)[C@H](CCCNC(=N)N)NC(=O)[C@H](CCCNC(=N)N)NC(=O)[C@H](CC(C)C)NC(=O)[C@@H](N)CCCNC(=N)N)C(=O)N[C@H](C(=O)N[C@H](C(=O)N[C@H](C(=O)N[C@@H](CCCNC(=N)N)C(=O)N[C@H](C(=O)N[C@@H](C)C(=O)N[C@@H](CCCNC(=N)N)C(N)=O)C(C)C)[C@@H](C)CC)C(C)C)C(C)C (H-RLRRIVVIRVAR-NH2),11.5,4.2,30,3.8,4.2,7.3,inactive,–,–,–,Active,–,–
CC[C@H](C)[C@H](NC(=O)[C@H](CCCNC(=N)N)NC(=O)[C@H](Cc1c[nH]c2ccccc12)NC(=O)[C@H](CCCNC(=N)N)NC(=O)[C@@H](N)CCCNC(=N)N)C(=O)N[C@H](C(=O)N[C@H](C(=O)N[C@H](C(=O)N[C@@H](CCCNC(=N)N)C(=O)N[C@H](C(=O)N[C@@H](CCCNC(=N)N)C(=O)N[C@@H](CCCNC(=N)N)C(N)=O)C(C)C)[C@@H](C)CC)C(C)C)C(C)C (H-RRWRIVVIRVRR-NH2),10,5.7,19,6.4,5.7,34.3,inactive,–,–,–,–,–,–
CC1(C)S[C@@H]2[C@H](NC(=O)[C@H](N)c3ccccc3)C(=O)N2[C@H]1C(=O)O [AMPICILLIN],–,–,–,–,–,–,–,–,–,–,–,8,10
CC1(C)S[C@@H]2[C@H](NC(=O)C(C(=O)O)c3ccccc3)C(=O)N2[C@H]1C(=O)O (stereo not given in full) [CARBENICILLIN],–,–,–,–,–,–,–,–,–,–,–,8,10
CCn1cc(C(=O)O)c(=O)c2ccc(C)nc21 [NALIDIXIC ACID],–,–,–,–,–,–,–,–,–,–,–,3,3
CN(C)[C@@H]1C(O)=C(C(N)=O)C(=O)[C@@]2(O)C(O)=C3C(=O)c4c(O)cccc4[C@@](C)(O)[C@H]3C[C@@H]12 [TETRACYCLINE],–,–,–,–,–,–,–,–,–,–,–,3,3
COc1cc(Cc2cnc(N)nc2N)cc(OC)c1OC [TRIMETHOPRIM],–,–,–,–,–,–,–,–,–,–,–,1,1
GENTAMICIN,–,–,–,–,–,–,–,–,–,–,–,16,16
